One data set has as its target Cytochrome P450 3A4 (Homo sapiens, UniProt P08684). The data set is described as follows: Inhibition of human hepatocyte microsome CYP3A4 using testosterone as substrate by HPLC/MS/MS method. It is filed as ADME. An outline of the steps:
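Pooled human hepatocyte microsome preparation with an NADPH-regenerating system. Product analysed by HPLC/MS/MS. IC50 from a 4-parameter logistic fit of the dose-response data.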

In data set [1] the target is T1, Steroid 17-alpha-hydroxylase/17,20 lyase (Homo sapiens, UniProt P05093).
T1 sequence (P05093 whole entry): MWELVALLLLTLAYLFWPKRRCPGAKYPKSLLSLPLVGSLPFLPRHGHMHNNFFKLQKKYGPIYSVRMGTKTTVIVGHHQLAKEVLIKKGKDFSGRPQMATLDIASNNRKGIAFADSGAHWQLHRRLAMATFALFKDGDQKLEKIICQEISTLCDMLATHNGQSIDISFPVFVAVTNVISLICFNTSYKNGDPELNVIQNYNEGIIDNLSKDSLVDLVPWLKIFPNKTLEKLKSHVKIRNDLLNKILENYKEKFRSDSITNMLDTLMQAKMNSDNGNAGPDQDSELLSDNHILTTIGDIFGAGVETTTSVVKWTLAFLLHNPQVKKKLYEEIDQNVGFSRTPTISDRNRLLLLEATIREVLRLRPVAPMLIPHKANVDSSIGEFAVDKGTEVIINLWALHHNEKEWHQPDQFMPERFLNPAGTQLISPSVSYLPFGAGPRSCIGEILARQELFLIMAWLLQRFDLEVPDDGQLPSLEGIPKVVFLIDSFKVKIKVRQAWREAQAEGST
The data set is described as follows: Inhibition of human recombinant CYP17 lyase activity using 17alpha-hydroxypregnenolone as substrate by HPLC/MS/MS method. An outline of the steps: (§1)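 Recombinant human CYP17 expressed in a yeast microsome system, run with an NADPH-regenerating system. Hydroxylase and lyase products analysed by HPLC/MS/MS. IC50 from a 4-parameter logistic fit of the dose-response data.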

The target of data set [2] is T1, Steroid 17-alpha-hydroxylase/17,20 lyase. The data set is described as follows: Inhibition of human recombinant CYP17 hydroxylase activity by HPLC/MS/MS method. An outline of the steps:
as §1

Data set [3] relates to CYP3A4 versus CYP17 lyase. The data set can be described thus: Selectivity ratio of IC50 for human hepatocyte microsome CYP3A4 to IC50 for human recombinant CYP17 lyase activity. The data set is classed as ADME, cell-based. As to conditions: read-out: Ratio IC50. In outline: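 Ratio of human CYP3A4 IC50 (pooled human hepatocyte microsomes) to human CYP17 lyase IC50 (recombinant enzyme, yeast microsomes). Both IC50 values from HPLC/MS/MS product analysis with a 4-parameter logistic fit.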

Data set [4] deals with T1, Steroid 17-alpha-hydroxylase/17,20 lyase. The data set can be described thus: Selectivity ratio of IC50 for human recombinant CYP17 hydroxylase activity to IC50 for human recombinant CYP17 lyase activity. In outline: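 Lyase selectivity expressed as human hydroxylase IC50 divided by human lyase IC50. Both values come from recombinant human CYP17 in a yeast microsome system, with products analysed by HPLC/MS/MS and 4-parameter logistic fitting.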

A short description of data set [5]: Metabolic stability in human liver microsomes assessed as compound remaining after 60 mins. The data set is classed as ADME. The settings on record: read-out: Stability. In outline: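 Incubation in human liver microsomes for 60 min. Read-out is the percentage of parent compound remaining.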
In data set [6] the test system is CYP3A4 versus CYP17 lyase. The data set can be described thus: Selectivity ratio of IC50 for human hepatocyte microsome CYP3A4 to IC50 for rat testicular microsome CYP17 lyase activity.
The target in data set [7] is T2, Steroid 17-alpha-hydroxylase/17,20 lyase (Rattus norvegicus, UniProt P11715).
T2 sequence (P11715 whole entry): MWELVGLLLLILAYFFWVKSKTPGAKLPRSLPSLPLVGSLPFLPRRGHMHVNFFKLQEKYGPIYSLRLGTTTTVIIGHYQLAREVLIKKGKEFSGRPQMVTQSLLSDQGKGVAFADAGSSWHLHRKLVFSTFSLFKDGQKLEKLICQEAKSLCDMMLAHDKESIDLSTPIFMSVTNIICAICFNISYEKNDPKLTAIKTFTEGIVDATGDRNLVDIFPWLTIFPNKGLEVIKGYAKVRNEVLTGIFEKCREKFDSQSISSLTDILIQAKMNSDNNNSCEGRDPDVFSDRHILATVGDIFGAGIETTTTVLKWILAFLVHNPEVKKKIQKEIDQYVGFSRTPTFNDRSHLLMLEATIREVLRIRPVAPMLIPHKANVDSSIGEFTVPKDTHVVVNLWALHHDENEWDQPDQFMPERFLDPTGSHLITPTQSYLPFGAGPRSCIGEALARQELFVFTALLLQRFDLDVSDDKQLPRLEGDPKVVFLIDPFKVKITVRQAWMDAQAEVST
The data set can be described thus: Inhibition of rat testicular microsome CYP17 lyase activity using 17alpha-hydroxypregnenolone as substrate by HPLC/MS/MS method. In outline:
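Rat testicular microsome preparation with an NADPH-regenerating system. Product analysed by HPLC/MS/MS. IC50 taken from a 4-parameter logistic fit of the dose-response data.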

Data set [8] concerns Hamster. The data set is described as follows: Inhibition of CYP17 in gonadally-intact hamster assessed as progesterone level in serum at 50 mg/kg, po after 2 hrs by LC/MS/MS analysis (reference value: 1.02 +/- 0.05 ng/mL). It is filed as functional, Cricetinae.
Data set [9] deals with Hamster. The data set can be described thus: Inhibition of CYP17 in gonadally-intact hamster assessed as testosterone level in serum at 50 mg/kg, po after 2 hrs by LC/MS/MS analysis (reference value: 1.98 +/- 0.057 ng/mL). The data set is classed as functional, Cricetinae.
Data set [10] deals with T2, Steroid 17-alpha-hydroxylase/17,20 lyase. The data set can be described thus: Inhibition of rat testicular microsome CYP17 hydroxylase activity by HPLC/MS/MS method. In outline: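 Rat testicular microsomal preparation as the enzyme source, with an NADPH-regenerating system. Reaction product was analysed by HPLC/MS/MS. IC50 was derived from a 4-parameter logistic fit of the dose-response data.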

This is an account of results in ChEMBL document CHEMBL3259743, “Highly-selective 4-(1,2,3-triazole)-based P450c17a 17,20-lyase inhibitors” (Bioorg Med Chem Lett, 2014).

Bounds are passed on as bounds.

Sequence of Cytochrome P450 3A4 (P08684 whole entry): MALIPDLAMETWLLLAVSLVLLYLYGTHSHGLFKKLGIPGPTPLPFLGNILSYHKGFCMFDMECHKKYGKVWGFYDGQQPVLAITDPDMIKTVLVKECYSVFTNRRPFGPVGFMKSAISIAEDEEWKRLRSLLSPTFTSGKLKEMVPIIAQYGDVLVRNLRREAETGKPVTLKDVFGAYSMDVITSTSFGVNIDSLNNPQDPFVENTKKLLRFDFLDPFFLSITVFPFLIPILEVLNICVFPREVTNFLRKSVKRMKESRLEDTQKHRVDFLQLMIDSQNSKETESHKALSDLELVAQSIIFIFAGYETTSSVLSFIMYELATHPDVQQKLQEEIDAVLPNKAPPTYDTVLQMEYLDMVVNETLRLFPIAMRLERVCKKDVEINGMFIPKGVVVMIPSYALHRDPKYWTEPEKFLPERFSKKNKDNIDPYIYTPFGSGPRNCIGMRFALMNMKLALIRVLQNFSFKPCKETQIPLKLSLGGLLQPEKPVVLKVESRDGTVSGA

Take `COc1cc2ccc(C(O)(c3ccncn3)C(C)C)cc2cc1OC` (racemic): the IC50 against Cytochrome P450 3A4 was determined as 18000 nM.

Regarding `CC(C)C(O)(c1ccc2cc(OC(F)F)ccc2c1)c1c[nH]nn1` (racemic), the IC50 was found to be 330 nM in [1], 14000 nM at Cytochrome P450 3A4 and 74 nM in data set [2]. For the same compound, the selectivity ratio in data set [3] is 42. The “Ratio IC50” value in data set [4] is 0.22.

Regarding `CC(C)C(O)(c1ccc2cc(OCC(F)(F)F)c(OCC(F)(F)F)cc2c1)c1c[nH]nn1` (racemic), the IC50 in data set [1] turned out to be 310 nM; at Cytochrome P450 3A4 it was 25000 nM; in data set [2], 3700 nM. The selectivity ratio in data set [3] was 80. Moreover, the “Ratio IC50” value in data set [4] is 12.

`CC(C)C(O)(c1ccc2cc(OCC(F)(F)F)ccc2c1)c1c[nH]nn1` (racemic): the IC50 is 570 nM in data set [1], not below 195000 nM against Cytochrome P450 3A4 and 1000 nM in data set [2]. Also, the selectivity ratio in data set [3] is not below 340. In [4], the “Ratio IC50” value amounted to 1.8.

Take `COc1cc2ccc(C(O)(c3c[nH]nn3)C(C)C)cc2cc1OC` (racemic): in data set [5], the remaining at 1 h is 29%. Moreover, the IC50 worked out at 180 nM in data set [1], 57000 nM against Cytochrome P450 3A4 and 2300 nM in [2]. In addition, the selectivity ratio was 320 in data set [3] and 317 in data set [6]. The “Ratio IC50” value in [4] is 13.

For the compound `COc1cc2ccc(C(O)(c3cccnc3)C(C)C)cc2cc1OC` (racemic), the IC50 at Cytochrome P450 3A4 was 9400 nM; in data set [7], 4200 nM.

In the case of `CC(C)C(O)(c1ccc2cc(-c3cnco3)ccc2c1)c1c[nH]nn1` (racemic), the figures for the IC50 (in data set [1]; on Cytochrome P450 3A4; in [2]) were 940 nM, 102000 nM and 13000 nM, respectively. Moreover, the selectivity ratio in data set [3] is 110. Besides, the “Ratio IC50” value in data set [4] is 14.

In the case of `CC(C)C(O)(c1ccc2cc(OC(F)F)c(OC(F)F)cc2c1)c1c[nH]nn1` (racemic), in [5], the remaining at 1 h was 54%. The IC50 in data set [1] is 170 nM; in [2], 690 nM.

On Cytochrome P450 3A4, `COc1cc2ccc(C(O)(c3cncs3)C(C)C)cc2cc1OC` (racemic) yielded a half-inhibitory concentration (IC50) of 770 nM.

Regarding `CC(C)C(O)(c1ccc2cc(-c3cccs3)ccc2c1)c1c[nH]nn1` (racemic), the IC50 in data set [1] is more than 4000 nM; at Cytochrome P450 3A4, 81000 nM; in data set [2], 13000 nM. For the same compound, in data set [3], the selectivity ratio was less than 20. Further, the “Ratio IC50” value in data set [4] is reported as less than 3.

As to `COc1cc2ccc(C(O)(c3c[nH]cn3)C(C)C)cc2cc1OC` (racemic), the Activity with Hamster [8] was determined as 3.9 ng/mL; in the data set on Hamster [9], 0.3 ng/mL. The IC50 in [1] amounted to 50 nM; in data set [10], 140 nM; against Cytochrome P450 3A4, 1600 nM; in data set [2], 220 nM; in [7], 29 nM. Further, in data set [3], the selectivity ratio was 32. In data set [4], the “Ratio IC50” value amounted to 4.4.

On to `COc1cc2ccc(C(O)(c3ccncc3)C(C)C)cc2cc1OC` (racemic), for which the results for the half-maximal inhibitory concentration (IC50) (on Cytochrome P450 3A4; in [7]) were 4500 nM and 60 nM, respectively.

Take `COc1cc2ccc(C(O)(c3cc[nH]n3)C(C)C)cc2cc1OC` (racemic): the IC50 turned out to be 1800 nM against Cytochrome P450 3A4 and 1600 nM in data set [7].

As for `CC(=O)O[C@H]1CC[C@@]2(C)C(=CC[C@@H]3[C@@H]2CC[C@]2(C)C(c4cccnc4)=CC[C@@H]32)C1` [ABIRATERONE ACETATE], the Activity in the data set with Hamster [8] came to 2.1 ng/mL; with Hamster [9], 0.3 ng/mL.

For the compound `COc1cc2ccc(C(O)(c3cn[nH]c3)C(C)C)cc2cc1OC` (racemic), the values for the IC50 (against Cytochrome P450 3A4; in [7]) were 27000 nM and 430 nM, respectively.

For the compound `CC(C)[C@](O)(c1ccc2cc(OC(F)F)c(OC(F)F)cc2c1)c1c[nH]nn1` [SEVITERONEL], the Activity was determined as 1.2 ng/mL in the data set on Hamster [8] and 0.37 ng/mL with Hamster [9].

For `COc1cc2ccc(C(O)(c3nc[nH]n3)C(C)C)cc2cc1OC` (racemic), the IC50 at Cytochrome P450 3A4 was found to be 100000 nM; in [7] it was 7100 nM.

With `COc1cc2ccc(C(O)(c3cnco3)C(C)C)cc2cc1OC` (racemic), the IC50 worked out at 6500 nM on Cytochrome P450 3A4 and 86 nM in data set [7].
